# M5 antag: antagonists of human muscarinic M5 receptor (CHRM5); CHO-hM5 cells, Fluo-8 calcium fluorescence, ACh EC80; inhibition, % at 3 µM; 360,000 tested, 0.59% active; AID 624040;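 active = inhibition above a per-plate cutoff, the mean of that plate's test compounds plus 3 SD, cut at about 27% in these data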
# CHRM4 PAM: potentiates acetylcholine response at human M4 receptor; P08173; CHO-K1 hM4/Gqi5, Fluo-8 calcium fluorescence, ACh EC20; 0% = ACh EC20, 100% = maximal ACh; activation, % at 3 µM; 360,000 tested, 0.4% active;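 active = activation above its plate's cutoff, the mean activation of sample wells plus 3 SD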
# Target sequence (P08173 whole entry, looked up): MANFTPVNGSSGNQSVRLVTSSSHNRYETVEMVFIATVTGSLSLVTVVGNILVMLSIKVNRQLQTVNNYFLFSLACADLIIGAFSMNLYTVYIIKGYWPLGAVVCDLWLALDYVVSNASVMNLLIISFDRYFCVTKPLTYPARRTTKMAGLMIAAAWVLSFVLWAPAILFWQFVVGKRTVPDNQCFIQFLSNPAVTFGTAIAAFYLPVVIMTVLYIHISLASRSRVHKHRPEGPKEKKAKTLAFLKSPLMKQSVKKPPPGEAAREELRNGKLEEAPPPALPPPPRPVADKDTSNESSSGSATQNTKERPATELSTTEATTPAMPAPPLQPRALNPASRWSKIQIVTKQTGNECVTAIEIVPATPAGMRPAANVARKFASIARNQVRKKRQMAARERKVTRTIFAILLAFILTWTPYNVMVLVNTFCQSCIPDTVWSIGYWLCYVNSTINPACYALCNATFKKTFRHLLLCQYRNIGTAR
# CHRM5 PAM: positive allosteric modulators of human muscarinic M5 receptor | P08912 | CHO-K1 hM5, Fluo-8 calcium, ACh EC20 PAM; 0% = ACh EC20, 100% = ACh EC100 | AID 624038 | 360,000 tested, 0.3% active | activation, % at 3 µM;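 active = activation above the run cutoff, the mean activation of all test compounds plus 3 SD, cut at about 18% in these data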
#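 Measured by: Fluo-8 calcium fluorescence; material: human M5 receptor in CHO-K1 cells; schedule: Post-acetylcholine fluorescence recording 140 s; benchmarks: low control EC20 acetylcholine (0%), high control EC100 acetylcholine (100%); read-out: Max/basal fluorescence ratio as % of EC20–EC100 ACh window; compound: single dose, 3 µM nominal final test concentration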
# CHRM4 agonist: CHRM4 agonism in calcium assay; CHO-K1 hM4/Gqi5, Fluo-8 calcium fluorescence; vehicle 0%, full acetylcholine response 100%; P08173; activation, % at 3 µM; 360,000 tested, 0.14% active;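 active = activation above the run mean over all test wells plus 3 SD, cut at about 32% in these data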;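 note: peak over basal fluorescence ratio per well then scaled between controls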
# M5 ag: CHRM5 agonism in calcium assay | CHO-K1 hM5 cells, Fluo-8 calcium fluorescence; 0% DMSO wells, 100% maximal acetylcholine response | 360,000 tested, 0.19% active | AID 624037 | P08912 | activation, % at 3 µM;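 active = activation above the run's mean over test compounds plus 3 SD, cut at about 23% in these data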;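 note: signal is peak over basal fluorescence ratio across the kinetic read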
# M4 antag: CHRM4 antagonism in calcium assay | CHO-hM4 cells, ACh EC80, Fluo-8 calcium fluorescence | 360,000 tested, 0.73% active | inhibition, % at 3 µM | P08173 | AID 624125;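 active = inhibition above its plate's cutoff, the mean inhibition of sample wells plus 3 SD, cut at about 27% in these data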
# Hits are given with their value; i = inactive. Compounds with a hit are over-represented: about 1.9% of the library has one in this group of screens.
SMILES,M5 antag,CHRM4 PAM,CHRM5 PAM,CHRM4 agonist,M5 ag,M4 antag
COc1ccc(OC)c(S(=O)(=O)n2nnc3ccccc32)c1,i,i,i,i,i,i
CC(C)(C)Nc1nc(Nc2ccc([N+](=O)[O-])cc2)nc(NC(C)(C)C)n1,i,15,i,i,i,i
COc1cccc(NS(=O)(=O)c2ccc(-n3cccn3)cc2)c1,i,i,i,i,i,30.8
O=C(Cc1ccc(Cl)cc1Cl)Nc1ccncc1,i,i,i,i,i,i
CCC(=O)c1ccc(OCC(=O)Nc2cccc(S(=O)(=O)N3CCCCCC3)c2)cc1,28.9,i,i,i,i,i
CCN(CC)CCOC(=O)C1(c2ccc(OC)c(OC)c2)CCCC1,28,i,i,i,i,i
O=C(Nc1ccccc1-c1nc2ccccc2[nH]1)c1ccc(N2C(=O)CCC2=O)cc1,27.2,i,i,i,i,i
O=C(c1cc(=O)[nH]c2ccccc12)N1CCN(S(=O)(=O)c2ccc(Cl)cc2)CC1,27,i,i,i,i,i
Cc1ccc(N2CC(O)(c3cccs3)[N+]3=C2CCCC3)cc1 (stereo unspecified),42,i,i,i,i,40
CC1CCCCN1C(=O)CSc1nc(N)cc(=O)[nH]1 (stereo unspecified),i,i,i,i,i,i
Cc1nc([N+](=O)[O-])c(C(=O)O)n1C,i,i,i,i,i,i
Cn1nnnc1SCCNC(=O)C1CCC(=O)N(Cc2ccc(Cl)cc2)C1 (stereo unspecified),i,i,19,i,i,i
O=C(CN1CCc2cc3c(cc2C1)OCCCO3)Nc1ccc(S(=O)(=O)N2CCCC2)cc1,i,i,i,i,i,i
COc1cc(C(=O)Oc2cccc(Nc3ncnc4ccccc34)c2)cc(OC)c1OC,29,i,i,i,i,31
Cc1cccc(-n2c(=O)c3ccccc3n3c(=S)[nH]nc23)c1C,i,i,i,i,i,i
C/C=C(\C)C(=O)NCCN1C2=NC[C@@H](C)N2C[C@H]1Cc1ccc(O)cc1,i,30,i,i,i,i
CC1NC(=O)c2cccnc2-n2c1nc1ccccc1c2=O (stereo unspecified),i,i,i,i,i,i
CCN(CC)CCN1C(=O)c2ccccc2NC1c1ccccc1F (stereo unspecified),i,i,i,i,i,29
COc1ccc(C2Oc3ccccc3N2C(C)=O)cc1 (stereo unspecified),i,i,i,i,i,31
O=S1(=O)CC(N2CCCC2)CN1Cc1cn(Cc2cccc(Cl)c2)nn1 (stereo unspecified),i,i,i,i,i,i
Cc1nc2sccn2c(=O)c1S(=O)(=O)NCC1CCN(Cc2ccc(Cl)cc2)CC1,i,i,i,i,i,i
O=c1/c(=C\c2ccc(O)cc2)sc2nc(-c3ccccc3)c(-c3ccccc3)n12,i,i,i,i,i,i
O=C(CN1C(=O)NC2(CCCC2)C1=O)Nc1cccc(Cl)c1,i,i,i,i,i,i
N#CCC(=O)N1CCN(C(c2ccccc2)c2ccccc2)CC1,i,i,i,i,i,i
CC1CCc2c(cnc3ncnn23)C1 (stereo unspecified),i,i,i,i,i,i
SMILES,M5 antag,CHRM4 PAM,CHRM5 PAM,CHRM4 agonist,M5 ag,M4 antag
CC(=O)NCCc1ccc(C(=O)COC(=O)c2cccs2)cc1,i,i,i,i,i,i
COC(=O)Cc1ccc(OC2(C)CCN(Cc3ccccc3)C2)cc1 (stereo unspecified),i,i,i,i,i,63
CCCCCC(=O)O/N=C(\C)c1ccn(S(=O)(=O)c2ccccc2)c1,i,i,i,i,i,i
CN(C)CCNc1ncnc2c1ncn2[C@H]1CN(Cc2ccc3c(c2)OCO3)C[C@@H](CO)O1,i,i,i,i,i,i
CCCS(=O)(=O)Nc1ccc2cn[nH]c2c1,i,i,i,i,i,i
CN1CCCC(CC2Oc3ccccc3Sc3ccccc32)C1 (stereo unspecified),53.7,i,i,i,i,73.3
CCOc1ccccc1NC(=O)COC(=O)COc1c(Cl)cc(Cl)c2ccc(C)nc12,28,i,34,i,i,i
CC(=O)Nc1ccc(C(=O)OCC(=O)Nc2ccc(N3CCOCC3)cc2)cc1,i,i,i,i,i,i
Cc1c(C(=O)NCc2ccccc2)oc2ccc(S(=O)(=O)N3CCC4(CC3)OCCO4)cc12,i,i,i,i,i,i
COc1ccc(CC(NC(C)=O)C(=O)N2CCN(C(=O)N(C(C)C)C(C)C)CC2)cc1 (stereo unspecified),i,i,i,i,i,29
COc1cc(C(=O)NNC(=S)NC(=O)c2ccc(Cl)cc2)cc(OC)c1OC,i,i,i,44,33,i
CNC(=S)N1CCC(NC(=O)C(Cc2ccc(OC)cc2)NC(C)=O)CC1 (stereo unspecified),i,i,i,i,i,i
Cc1ccc(-n2c(-c3ccc(Cl)cc3)n[nH]c2=S)c(C)c1,30,23,i,i,i,i
Cc1ccc(S(=O)(=O)N(CC(=O)Nc2ccccc2)C(=O)N2CCN(C)CC2)cc1,i,20,i,i,i,i
CCN(CC)CCSC(=O)C(c1ccccc1)c1ccccc1,99,i,i,i,i,96
O=C1CCCc2c1nc(-c1ccc([N+](=O)[O-])cc1)n2O,i,i,i,i,i,i
Cn1ncc(Cl)c1C(=O)N1CCN(c2ccc(Cl)c(Cl)c2)CC1,29,i,i,i,i,i
COC(=O)C1=C(C)N(CCc2ccc(OC)c(OC)c2)C(=O)C1,i,i,27.9,i,i,i
O=C(Nc1ccc(Cl)cc1)c1ccc(-n2cncn2)c([N+](=O)[O-])c1,i,i,i,i,i,28.7
CCN(C(=O)COC(=O)c1cccc(S(=O)(=O)N2CCOCC2)c1)C1CCS(=O)(=O)C1 (stereo unspecified),i,i,i,i,i,i
CC(=O)c1cccc(NC(=S)N2CCN(S(=O)(=O)c3ccc(F)cc3)CC2)c1,i,i,i,i,i,i
Cn1c(=O)n(-c2cccc(Cl)c2)c(=O)n1C,i,i,i,i,i,40
COc1ccc(N2CCN(CC(=O)NC(C)c3ccccc3)CC2)cc1 (stereo unspecified),i,i,i,i,i,i
COc1ccc(N=C2C(=O)N3c4c(cccc42)C(C)=CC3(C)C)cc1,i,i,i,i,29,i
O=C(NCCc1cn2ccccc2n1)c1cc(COc2ccc3ncccc3c2)on1,33.0,i,i,i,i,36.4
CCN(CC)CCNC(=S)Nc1ccc(F)cc1,i,i,i,i,i,i

# Screening results from PubChem BioAssay.
